Screening results deposited in PubChem BioAssay by several laboratories.
The list is not random: actives were taken first. Their share in the collection is about 1.6%.
NR2E3 ag-1: activates human photoreceptor nuclear receptor NR2E3. Q9Y5X4. GST-NR2E3/biotin-RetCOR TR-FRET, 1536-well. inhibition of corepressor binding, % at 4.78 µM. 320,000 compounds, 0.12% hits. AID 2300;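 active means percent inhibition above the cutoff of mean plus 3 SD of all tested compounds, set per screening campaign, cut at about 20% in these data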;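 further: 0% = DMSO wells and 100% = biotin wells as full block of FRET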
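System: GST-NR2E3 and biotin-RetCOR proteins; probe or stimulus: 7 nM biotin-RetCOR; doses: compound at 4.8 µM, single dose; schedule: Compound–protein incubation for 5 h at 4 °C; detection: time-resolved FRET; read-out: percent inhibition; controls: biotin wells as high control, 0.6% DMSO wells as low control; format: 1536-well plates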
PKA-R2B activ: activators of human PKA-R2B complex. P22694+P31323. PKA-R2B holoenzyme dissociation, Cy5-IP20 fluorescence polarization; R2B truncated from residue 108, S112A mutant; 0% DMSO only, 100% 113 µM cGMP. activation, % at 11.4 µM. 340,000 compounds, 0.079% hits;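 active means activation above a cutoff set at the mean over all compounds plus 3 SD, cut at about 18% in these data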;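 further: higher means more holoenzyme dissociation and a rise in polarization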
PG9 Ab binder: small molecules binding HIV-1 gp120 antibody PG9; TR-FRET gp120-PG9 antibody binding; inhibition, % at 6.7 µM; 360,000 compounds, 0.43% hits; AID 624416; in the data active means inhibition above about 8.5%
NR2E3 ag-2: activates human NR2E3 receptor | Q9Y5X4 | CHO-S Gal4-NCOR/VP16-NR2E3 two-hybrid, luciferase | inhibition of corepressor binding, % at 3.98 µM | 360,000 compounds, 0.35% hits;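 active means inhibition above the mean of all tested compounds plus 3 SD, cut at about 70% in these data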;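 further: 0% = DMSO with NR2E3 transfected cells and 100% = cells lacking NR2E3 construct; higher means lower luciferase signal from less NR2E3 corepressor binding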
Rev-erbA mod: modulators of human Rev-erb alpha DNA binding; P20393; Rev-erbα–FITC-DNA binding, fluorescence polarization, 90 min; activity, % at 10 µM; 370,000 compounds, 0.79% hits;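 active means activity above about 14%, limit read from the data; passing the limit was not always enough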;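 further: 0% = DMSO wells with 35 nM protein and 100% = DMSO wells with 750 nM protein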
Target sequence (P20393 whole entry, looked up): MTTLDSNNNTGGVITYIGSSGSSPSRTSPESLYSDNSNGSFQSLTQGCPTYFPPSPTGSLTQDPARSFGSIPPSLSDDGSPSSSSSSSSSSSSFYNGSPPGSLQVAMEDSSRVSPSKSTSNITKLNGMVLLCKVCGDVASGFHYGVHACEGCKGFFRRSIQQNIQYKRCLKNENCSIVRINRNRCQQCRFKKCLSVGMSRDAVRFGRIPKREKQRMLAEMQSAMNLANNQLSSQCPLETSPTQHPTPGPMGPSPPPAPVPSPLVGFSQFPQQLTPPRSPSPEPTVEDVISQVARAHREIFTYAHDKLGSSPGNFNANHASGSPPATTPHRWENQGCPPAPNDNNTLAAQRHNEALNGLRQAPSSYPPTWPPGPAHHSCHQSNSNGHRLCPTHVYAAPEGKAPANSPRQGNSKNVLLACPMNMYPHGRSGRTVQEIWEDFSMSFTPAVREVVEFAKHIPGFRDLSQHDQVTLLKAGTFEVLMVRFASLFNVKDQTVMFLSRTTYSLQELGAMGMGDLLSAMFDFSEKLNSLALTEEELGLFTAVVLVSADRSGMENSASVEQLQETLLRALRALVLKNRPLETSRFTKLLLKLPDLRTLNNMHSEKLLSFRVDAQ
PKA-R1A act: PKA-R1A complex activation. activation, % at 11.4 µM. P00514+P68181. PKA-R1A dissociation, Cy5-IP20 fluorescence polarization; scaled: DMSO 0%, 113 µM cGMP 100%. 340,000 compounds, 0.083% hits;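 active means percent activation above the mean of all tested compounds plus 3 SD, cut at about 19% in these data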;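 further: higher means more PKAc released from R1A so a rise in polarization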
NR2E3 ag conf: NR2E3 agonism confirmed in two-hybrid assay | 2,300 compounds, 51% hits | inhibition, % at 3.98 µM | CHO-S mammalian two-hybrid NR2E3-NCOR, luciferase luminescence | shares compounds with NR2E3 ag-2;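 active means average inhibition above a cutoff equal to the mean inhibition of all tested compounds plus one SD, cut at about 70% in these data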;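 further: 0% = DMSO in NR2E3 cells and 100% = DMSO in cells lacking NR2E3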
GAL4-VP16 luc: GAL4-VP16 reporter inhibition in NR2E3 agonist counterscreen; shares compounds with NR2E3 ag-2; CHO-S GAL4-VP16 luciferase reporter, luminescence; inhibition, % at 3.98 µM; 2,300 compounds, 29% hits; AID 624379;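 active means mean inhibition above a cutoff equal to the average over all tested compounds plus one standard deviation, cut at about 70% in these data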;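 further: luciferase from a UAS reporter driven by GAL4-VP16 transactivation; 0% = DMSO with VP16-transfected cells and 100% = DMSO with cells lacking VP16; higher means less reporter light so more repression of VP16 activity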
* marks the source's active call; other numbers are inactive results; . = no result shown.

SMILES	NR2E3 ag-1	PKA-R2B activ	PG9 Ab binder	NR2E3 ag-2	Rev-erbA mod	PKA-R1A act	NR2E3 ag conf	GAL4-VP16 luc
CC(C)c1cc2c(c(O)c1O)[C@@]13CCCC(C)(C)C1CC2OC3=O (some centres not stated)	2	3	2	85*	2	-4	92*	-5
O=C(CNc1cccc(S(=O)(=O)N2CCOCC2)c1)Nc1ccc(C(F)(F)F)cc1	-2	2	0	50	1	-9	10	25
COc1ccccc1-c1nnc(SCC(=O)Nc2ccc(Cl)cc2Cl)o1	-3	-6	-1	-8	3	-7	.	.
O=C(Nc1ccc(F)cc1F)c1cc(-c2ccc(Cl)cc2)nc2ccccc12	.	.	.	.	5	.	.	.
CC(C)(C)OC(=O)NCc1cc(F)ccc1/C=C/S(=O)(=O)NCc1ccccc1	.	.	.	.	9	.	.	.
O=C(COCc1ccccc1)N1CC[C@H]2[C@H](CCCN2Cc2ccc(F)cc2)C1	.	.	.	.	-7	.	.	.
CCOC(=O)c1sc(NC(=O)CSc2nc(C)cc(C)n2)c(C#N)c1C	-2	-5	1	19	0	-16	.	.
O=C(Nc1cccc(Cl)c1)c1cc(N=Nc2ccc([N+](=O)[O-])cc2Cl)ccc1O	2	-8	0	71*	-26	-7	100*	92*
CNc1snc(C)c1C(=O)OCC(=O)c1ccc(OC)c(F)c1	3	-2	-1	53	-1	0	57	50
Cc1ccc2oc(/N=C(\N)NC(=O)C3CC3)nc2c1	4	7	0	-134	-6	10	.	.
CCC1CCCCN1C(=O)c1cc(COc2ccc(-n3cncn3)cc2)on1 (configuration not stated)	1	5	-2	60	1	0	47	60
Cc1ccc(S(=O)(=O)N2CCN(C(=O)c3cccn3C)CC2)cc1	.	.	.	.	3	.	.	.
COCCCNC(=S)N1CCN(c2nc(-c3ccccc3)cs2)CC1	3	9	-3	-1	5	0	.	.
COc1ccc(/C=C2\SC(=O)N(CCCC(=O)Nc3cc(Cl)ccc3C(=O)O)C2=O)cc1	.	-4	1	88*	1	-4	80*	87*
O=C(NCCN1CCC(Cc2ccccc2)CC1)C1CCCN(S(=O)(=O)c2ccc(Cl)s2)C1 (configuration not stated)	.	.	.	.	3	.	.	.
COc1cccc(/C=C2\CC3(OC(=O)c4ccc(F)cc4)CCCN2C3)c1 (configuration not stated)	.	.	.	.	1	.	.	.
COc1ccc2c(CC(=O)Nc3ncc(C)s3)coc2c1	7	-1	0	62	-5	-4	96*	-67
Cc1csc(NC(=O)CSCC(=O)O)c1-c1nc2ccccc2s1	3	3	-1	50	1	-14	68	30
CN(C)c1ccc(/C=C/c2ccc3ccccc3[n+]2C)cc1	-28	-1	-58	52	-9	1	87*	52
O=C(NC(Nc1nc2ccc([N+](=O)[O-])cc2s1)(C(F)(F)F)C(F)(F)F)c1ccccc1Cl	6	-4	-1	98*	2	-1	97*	90*
CC(C)NC(=S)N/N=C/c1cc(Br)ccc1O	1	8	-1	72*	-4	6	-61	-36
COc1ccc(C(=O)N/N=C(\C)c2ccccn2)cc1OC	4	-4	0	-13	-3	-2	.	.
O=C(C1=C(O)C(=O)N(CCN2CCOCC2)C1c1ccc(Br)cc1)c1cc2ccccc2o1 (configuration not stated)	18	4	6	13	2	-8	.	.
O=C(Nc1nccs1)c1ccc(S(=O)(=O)NCC2CCCCC2)cc1	0	-8	0	58	3	-9	59	65
CC(C)Nc1ncnc2c1ncn2[C@H]1CN(Cc2ccc(-c3ccccc3)cc2)C[C@@H](CO)O1	.	.	1	73*	0	.	70	52
SMILES	NR2E3 ag-1	PKA-R2B activ	PG9 Ab binder	NR2E3 ag-2	Rev-erbA mod	PKA-R1A act	NR2E3 ag conf	GAL4-VP16 luc
Cc1ccc(-c2nc(CS(=O)(=O)CC(=O)N3CCCCCC3)c(C)o2)cc1	-2	5	3	51	-2	-9	7	53
CCCCN1C=C(C(=O)c2ccccc2)C(=O)CC1	.	-9	0	-12	-7	-9	.	.
COc1ccc(CCNc2nc(-c3ccncc3)cs2)cc1OC	1	1	0	-15	-3	-3	.	.
CC(=NNC(=S)Nc1ccc(C)cc1)c1ccccn1	.	-2	-1	71*	9	4	-24	5
CC(C)(NO)/C(=N/O)c1ccc(Br)cc1	2	10	-1	48	0	-7	13	-9
Cc1ccccc1CNC(=O)c1cccc2c1C(=O)N(Cc1cccnc1)C2	.	.	.	.	-2	.	.	.
O=C(NNc1ccnc2cc(Cl)ccc12)C1CCCCC1	-1	-17	0	58	-7	-3	97*	87*
Cc1nc2c(-c3ccc(F)cc3)cnn2c(N)c1-c1ccccc1	2	-12	-1	77*	12	-12	48	12
CC(=O)c1cn(CC(=O)Nc2cccc(C)c2C)c2ccccc12	-1	-8	-1	13	-1	6	.	.
Cc1cc2cc(CN(Cc3ccco3)C(=O)NCc3ccccc3)c(=O)[nH]c2cc1C	-2	1	1	0	1	3	.	.
Cc1ccc(C)c(NC(=S)c2ccccn2)c1	1	-12	1	54	7	5	-20	-75
CC(=O)N1CCc2c1cccc2S(=O)(=O)NC(CC(C)C)C(=O)Nc1ccccc1C (configuration not stated)	.	.	.	.	1	.	.	.
CCOC(CN=c1nc(N(C)C)ss1)OCC	.	3	2	89*	0	-3	17	3
COc1ccc([C@H]2OC(=O)C[C@H]2C(=O)N2CCN(c3ccccc3Cl)CC2)cc1OC	.	.	.	.	5	.	.	.
CC1CCN(S(=O)(=O)c2ccc(Oc3ccc([N+](=O)[O-])cc3)cc2)CC1	3	3	2	88*	6	-3	91*	76*
